According to ChEMBL document CHEMBL1141297, “Bioactive p-terphenyl derivatives from a Cordyceps-colonizing isolate of Gliocladium sp” (J Nat Prod, 2007):
In brackets after ≈: the same amount, converted by molar mass. Activity calls are given as the source filed them. The rule behind the calls is not given here.

Columns and labels:
Staphylococcus aureus [1] = experiment: Antimicrobial activity against Staphylococcus aureus ATCC 6538 at 100 ug/disk after 48 hrs; assay type: functional; conditions: ATCC 6538, 48 h, read-out: IZ
Staphylococcus aureus [2] = experiment: Antimicrobial activity against Staphylococcus aureus ATCC 6538 after 24 hrs by broth dilution assay; assay type: functional; conditions: ATCC 6538, 24 h
Streptococcus mutans = experiment: Antimicrobial activity against Streptococcus mutans ATCC 25175 at 100 ug/disk after 24 hrs; assay type: functional, organism-based
Method in brief: (§1)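 Bacteria were grown on Mueller-Hinton agar. 6 mm paper disks carrying 100 µg compound were placed on the agar surface and plates were incubated at 37 °C for 24 h. The read-out was the presence and diameter of the inhibition zone, with a ciprofloxacin disk (100 µg) as reference.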

Enterococcus faecalis = experiment: Antimicrobial activity against Enterococcus faecalis ATCC 19433 at 100 ug/disk after 24 hrs; assay type: functional, organism-based; method in brief: as §1
Micrococcus luteus = experiment: Antimicrobial activity against Sarcina lutea CMCC B28001 at 100 ug/disk after 24 hrs; assay type: functional, organism-based; method in brief: as §1
HeLa = experiment: Growth inhibition of human HeLa cells after 4 hrs by MTT assay; assay type: functional, cell-based
Method in brief: (§2)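 MTT viability: 10⁴ cells/well attached overnight, then exposed to serial dilutions (from a 10 mg/mL DMSO stock) in medium, with 0.2% DMSO vehicle, for 4 h at 37 °C, 5% CO₂. Medium was then changed to fresh DMEM, followed by MTT (0.5 mg/mL) for 3 h at 37 °C in the dark. Formazan was dissolved in DMSO and read at 540 nm to give IC50.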

HCT-116 = experiment: Growth inhibition of human HCT116 cells after 4 hrs by MTT assay; assay type: functional, cell-based; conditions: HCT-116, 4 h; method in brief: as §2
Geotrichum candidum = experiment: Antifungal activity against Geotrichum candidum AS2.498 at 100 ug/disk after 48 hrs
Candida albicans = experiment: Antifungal activity against Candida albicans ATCC 10231 at 100 ug/disk after 48 hrs
Aspergillus fumigatus = experiment: Antifungal activity against Aspergillus fumigatus ATCC 10894 at 100 ug/disk after 48 hrs

MIC (Staphylococcus aureus [2]) | IC50 (HeLa) | IC50 (HCT-116) | Structure (SMILES) | zone of inhibition at 100 µg/disc (Staphylococcus aureus [1]) | Activity (Streptococcus mutans) | Activity (Enterococcus faecalis) | Activity (Micrococcus luteus) | Activity (Geotrichum candidum) | Activity (Candida albicans) | Activity (Aspergillus fumigatus)
130 µM (≈ 65.1 µg/mL) | 40 µM | 80 µM | COc1ccc(-c2cc(O)c(-c3ccc(OC)cc3)c(O)c2O[C@@H]2O[C@H](CO)[C@@H](O)[C@H](O)[C@H]2O)cc1 [GLIOCLADININ B] | 20 mm | inactive | inactive | inactive | inactive | inactive | inactive
 |  |  | O=C(O)c1cn(C2CC2)c2cc(N3CCNCC3)c(F)cc2c1=O [CIPROFLOXACIN] | 35 mm |  |  |  |  |  | 
270 µM (≈ 100 µg/mL) | 54 µM | > 270 µM | COC1=C(c2ccc(OC)cc2)C(=O)[C@H](O)[C@@](O)(c2ccc(OC)cc2)C1 [GLIOCLADININ A] | 15 mm | inactive | inactive | inactive | inactive | inactive | inactive
